Consider four molecules from PMC7980362 (Proceedings of the National Academy of Sciences of the …, 2021).

Where two headings read alike, the source gives them in different places.

In series [1] the test system is Ub-(5)KDPGA(15) and PGA(15)-Ub substrates. Briefly: Reaction rates of M. mazei Connectase at different temperatures. The class given is biochemical. An outline of the steps: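 His6-Ub-(5)KDPGA(15) and PGA(15)-Ub-His6, each 6.25 µM, incubated with M. mazei Connectase-His6 at 400× lower concentration, at 25 °C, 37 °C or 50 °C. Buffer: 50 mM acetate/MES/Hepes, 150 mM NaCl, 50 mM KCl, 5 mM TCEP, pH 7.0. Time points were stopped with 2% SDS and run on Coomassie-stained 12% gels. Bands were quantified to give rates.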

Series [2] deals with ubiquitin ligation substrates (Ub-(5)KDPGA(15)/PGA(15)-Ub; Ub-[…]/GGG-Ub). The format is biochemical.
In the next series the test system is M. mazei Connectase. Briefly: Time course of the Connectase reaction with one primary substrate. The format is biochemical. Conditions: 0.9 µM M. mazei Connectase, 3.7 µM Ub-(5)KDPGA(10), 37 °C. A digest of the protocol:
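M. mazei Connectase-His6 incubated with His6-Ub-(5)KDPGA(10) primary substrate only, no secondary substrate. Buffer: 50 mM acetate/MES/Hepes, 150 mM NaCl, 50 mM KCl, 5 mM TCEP, pH 7.0. Time points were stopped with 2% SDS and run on Coomassie-stained 12% gels.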

The test system of another series is LPETG and GGG substrates. Conditions: cited from earlier work.

B1: M. mazei Connectase: sequence-specific protein ligase, monomeric homolog of 20S proteasome subunits from Methanosarcina mazei (protein)
chain: MTLVIAFIGKNGAVMAGDMREITFEGEKPDREKLEKELYSGSIVTDEEMQKKAEEFGVKITVADCKEKVSERNGVLVGEVSSAEGGVVKKRRLYASAGNFAIAELINTEMTLTSQGKGSNFIAFGNEFTKQVANKCFKDNWTKKSNLQDAVKILILCMETVARKTASVSKQFMIVQTASNADVLKVVEKDRNC
modifications: left off: Strep, C-terminal, kept
Turning to B1, in series [1], the “temperature of maximum activity” value turned out to be 50 °C. Further, the “ligase activity of Connectase relative to optimized SrtA5*” value in series [2] (100 µM substrates each, Connectase 50 °C, Sortase 37 °C) is over 40 x. The same molecule came in with a ligation yield in series [2] (protein-protein ligation of two ubiquitin molecules, equimolar substrates) of about 50%.

B2: Ub-(5)KDPGA(10): C. subterraneum ubiquitin fused C-terminally to M. mazei MtrA residues 148 to 167 (protein)
chain: MHHHHHHGSMKIKIVPAVGGGSPLELEVAPNATVGAVRTKVCAMKKLPPDTTRLTYKGRALKDTETLESLGVADGDKFVLITRTVGGRELASKDPGAFDADPLVVEI
Take B2: in the series with M. mazei Connectase, the “fraction of substrate modified (conjugate with Connectase) at any time” value was about 7%.

B3: SrtA5*: evolved SrtA pentamutant with significantly increased activity (protein)
chain: MQAKPQIPKDKSKVAGYIEIPDADIKEPVYPGPATREQLNRGVSFAEENESLDDQNISIAGHTFIDRPNYQFTNLKAAKKGSMVYFKVGNETRKYKMTSIRNVKPTAVEVLDEQKGKDKQLTLITCDDYNEETGVWETRKIFVATEVKLEHHHHHH
What is called Km is the concentration of substrate that gives half-maximal velocity. Regarding B3, the “ligase activity of SrtA5* compared with SrtA” value in series [2] (Ub-GGSLPETGGG and GGG-Ub substrates, 37 °C) is listed as about 100 x. Also, the Km in the series on LPETG and GGG substrates (read-out: KM GGG) was 4700 µM; in the series with LPETG and GGG substrates (read-out: KM LPETG), 170 µM.

B4: SrtA: S. aureus Sortase A without membrane anchor, reference ligase (protein)
chain: MRGSHHHHHHGSQAKPQIPKDKSKVAGYIEIPDADIKEPVYPGPATPEQLNRGVSFAEENESLDDQNISIAGHTFIDRPNYQFTNLKAAKKGSMVYFKVGNETRKYKMTSIRDVKPTDVEVLDEQKGKDKQLTLITCDDYNEKTGVWEKRKIFVATEVK
For the molecule B4, in the series with LPETG and GGG substrates, the “kcat Ligation/kcat Hydrolysis” value is “≈ 3.3”.
